Assay results published in ChEMBL document CHEMBL4316590, “Discovery and synthesis of novel beesioside I derivatives with potent anti-HIV activity” (Eur J Med Chem, 2019).

Assays:
[1] = system: Human immunodeficiency virus 1; assay: Antiviral activity against HIV1 NL4-3 infected in human MT4 cells by luciferase reporter gene assay; format: functional, organism-based
Outline: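 HIV-1 NL4-3 Nanoluc-sec reporter virus (secreted NanoLuc insert) infecting MT4 cells, multicycle replication format, compounds at various concentrations; replication read as NanoLuc luciferase activity (Nano-Glo).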

[2] = system: MT4; assay: Cytotoxicity against human MT4 cells assessed as reduction in cell viability after 3 days by CellTiter-Glo luminescent assay; format: cell-based; conditions: mt4, 72 h
[3] = Therapeutic index, ratio of CC50 for human MT4 cells to EC50 for HIV1 NL4-3 infected in human MT4 cells; format: toxicity, cell-based; conditions: read-out: Ratio CC50/EC50
Outline: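 TI calculated as CC50 (CellTiter-Glo, MT4 cells, 3 days) divided by EC50 (HIV-1 NL4-3 Nanoluc-sec multicycle replication in MT4 cells, luciferase read-out); CC50/EC50 below 5 taken as no selective anti-HIV activity.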

[4] = Human immunodeficiency virus 1, NL4-3, MT4, read-out: EC50

Row | SMILES | EC50 [1] | CC50 [2] | selectivity ratio [3] | EC50 [1, 4]
1 | CC(=O)O[C@H]1[C@@H](OC(C)=O)[C@@]2(C)[C@@H]3CC[C@H]4C(C)(C)[C@@H](OC(=O)CC(C)CC(=O)O)CC[C@@]45C[C@@]35CC[C@@]23CO[C@@]2(C(C)(C)O)CC[C@](C)(O2)[C@@H]13 (mixture of isomers) | Not Active | > 20 µM | < 5 | 
2 | CCC(=O)O[C@H]1CC[C@]23C[C@]24CC[C@]25CO[C@@]6(C(C)(C)O)CC[C@](C)(O6)[C@H]2[C@@H](OC(C)=O)[C@@H](OC(C)=O)[C@@]5(C)[C@@H]4CC[C@H]3C1(C)C | Not Active | > 40 µM | < 5 | 
3 | CC(=O)O[C@H]1[C@@H](OC(C)=O)[C@@]2(C)[C@@H]3CC[C@H]4C(C)(C)[C@@H](OC(=O)COCC(=O)O)CC[C@@]45C[C@@]35CC[C@@]23CO[C@@]2(C(C)(C)O)CC[C@](C)(O2)[C@@H]13 |  | > 5 µM |  | 0.12 µM
4 | Cc1cn([C@H]2C[C@H](N=[N+]=[N-])[C@@H](CO)O2)c(=O)[nH]c1=O [ZIDOVUDINE] |  | 77.5 µM |  | 
5 | CC1(C)[C@@H](O)CC[C@]23C[C@]24CC[C@]25CO[C@@]6(C(C)(C)O)CC[C@](C)(O6)[C@H]2[C@@H](O)[C@@H](O)[C@@]5(C)[C@@H]4CC[C@@H]13 |  | > 40 µM | < 5 | > 40 µM
6 | CC(=O)O[C@H]1[C@@H](OC(C)=O)[C@@]2(C)[C@@H]3CC[C@H]4C(C)(C)[C@@H](O[C@@H]5OC[C@@H](O)[C@H](O)[C@H]5O)CC[C@@]45C[C@@]35CC[C@@]23CO[C@@]2(C(C)(C)O)CC[C@](C)(O2)[C@@H]13 |  | > 40 µM |  | 2.32 µM
7 | CC(=O)O[C@H]1[C@@H](OC(C)=O)[C@@]2(C)[C@@H]3CC[C@H]4C(C)(C)[C@@H](O)CC[C@@]45C[C@@]35CC[C@@]23CO[C@@]2(C(C)(C)O)CC[C@](C)(O2)[C@@H]13 | Not Active | > 40 µM | < 5 | 
8 | CC(=O)O[C@H]1[C@@H]2O[C@@]3(C(C)(C)O[C@H]4O[C@H](CO)[C@@H](O)[C@H](O)[C@H]4O)CC[C@](C)(O3)[C@@H]2[C@@]2(C)CC[C@@]34C[C@@]35CC[C@H](O[C@@H]3OC[C@@H](O)[C@H](O)[C@H]3O)C(C)(C)[C@@H]5CC[C@H]4[C@]12C |  | 35.4 µM | 9.4 | 3.76 µM
9 | CC(=O)O[C@H]1[C@@H](OC(C)=O)[C@@]2(C)[C@@H]3CC[C@H]4C(C)(C)[C@@H](OC(=O)CCC(=O)O)CC[C@@]45C[C@@]35CC[C@@]23CO[C@@]2(C(C)(C)O)CC[C@](C)(O2)[C@@H]13 |  | > 40 µM |  | 7.7 µM
10 | C[C@@H]1O[C@@H](O[C@H]2[C@H](O[C@H]3CC[C@]45C[C@]46CC[C@]4(C)[C@@H]([C@]7(C)CC[C@@H](C(C)(C)O)O7)[C@@H](O)C[C@@]4(C)[C@@H]6CC[C@H]5C3(C)C)OC[C@@H](O)[C@@H]2O)[C@H](O)[C@H](O[C@@H]2O[C@H](CO)[C@@H](O)[C@H](O)[C@H]2O)[C@H]1O |  | > 40 µM | < 5 | > 10 µM
11 | CC(=O)O[C@H]1[C@@H](OC(C)=O)[C@@]2(C)[C@@H]3CC[C@H]4C(C)(C)[C@@H](OC(=O)CC5(CC(=O)O)CCCC5)CC[C@@]45C[C@@]35CC[C@@]23CO[C@@]2(C(C)(C)O)CC[C@](C)(O2)[C@@H]13 |  | > 20 µM |  | 1.59 µM
12 | CC(=O)O[C@H]1[C@@H](OC(C)=O)[C@@]2(C)[C@@H]3CC[C@H]4C(C)(C)[C@@H](OC(=O)CCC(C)(C)C(=O)O)CC[C@@]45C[C@@]35CC[C@@]23CO[C@@]2(C(C)(C)O)CC[C@](C)(O2)[C@@H]13 |  | > 5 µM |  | 0.048 µM
13 | CC(=O)O[C@H]1[C@@H](OC(C)=O)[C@@]2(C)[C@@H]3CC[C@H]4C(C)(C)[C@@H](OC(=O)CC(C)(C)CC(=O)O)CC[C@@]45C[C@@]35CC[C@@]23CO[C@@]2(C(C)(C)O)CC[C@](C)(O2)[C@@H]13 | Not Active | > 20 µM | < 5 | 
14 | CC(C)(O)[C@@H]1CC[C@@](C)([C@H]2[C@@H](O)[C@H](O)[C@@]3(C)[C@@H]4[C@@H](O)C[C@H]5C(C)(C)[C@@H](O[C@@H]6OC[C@@H](O)[C@H](O)[C@H]6O)CC[C@@]56C[C@@]46CC[C@]23C)O1 | Not Active | > 40 µM | < 5 | 
15 | CC(=O)O[C@H]1[C@@H](OC(C)=O)[C@@]2(C)[C@@H]3CC[C@H]4C(C)(C)[C@@H](OC(C)=O)CC[C@@]45C[C@@]35CC[C@@]23CO[C@@]2(C(C)(C)O)CC[C@](C)(O2)[C@@H]13 |  | > 40 µM |  | 2.44 µM
16 | CC(=O)O[C@H]1[C@H](O)[C@H]([C@]2(C)CC[C@@H](C(C)(C)O)O2)[C@@]2(C)CC[C@@]34C[C@@]35CC[C@H](O[C@@H]3OC[C@@H](O)[C@H](O)[C@H]3O)C(C)(C)[C@@H]5CC[C@H]4[C@]12C |  | > 40 µM |  | 4.85 µM
17 | CC(=O)O[C@H]1[C@@H](OC(C)=O)[C@@]2(C)[C@@H]3CC[C@H]4C(C)(C)[C@@H](OC(=O)CC(C)C(=O)O)CC[C@@]45C[C@@]35CC[C@@]23CO[C@@]2(C(C)(C)O)CC[C@](C)(O2)[C@@H]13 (some centres not stated) |  | > 20 µM |  | 1.11 µM
18 | CC(=O)O[C@H]1[C@H](O)[C@@]2(C)[C@@H]3CC[C@H]4C(C)(C)[C@@H](O[C@@H]5OC[C@@H](O)[C@H](O)[C@H]5O)CC[C@@]45C[C@@]35CC[C@@]23CO[C@@](C)(CCC(=O)C(C)(C)O)[C@@H]13 |  | > 40 µM | < 5 | > 10 µM
19 | CC1(C)[C@@H](O[C@@H]2OC[C@@H](O)[C@H](O)[C@H]2O)CC[C@]23C[C@]24CC[C@]25CO[C@@]6(C(C)(C)O)CC[C@](C)(O6)[C@H]2[C@@H](O)[C@@H](O)[C@@]5(C)[C@@H]4CC[C@@H]13 |  | > 40 µM |  | 7.62 µM
20 | CC(=O)O[C@H]1[C@@H](O)[C@@]2(C)[C@@H]3CC[C@H]4C(C)(C)[C@@H](O[C@@H]5OC[C@@H](O)[C@H](O)[C@H]5O)CC[C@@]45C[C@@]35CC[C@@]23CO[C@@]2(C(C)(C)O)CC[C@](C)(O2)[C@@H]13 |  | > 40 µM |  | 4.65 µM
21 | CC(=O)O[C@H]1[C@@H](O)[C@@]2(C)[C@@H]3[C@@H](O)C[C@H]4C(C)(C)[C@@H](O[C@@H]5OC[C@@H](O)[C@H](O)[C@H]5O)CC[C@@]45C[C@@]35CC[C@@]23CO[C@@]2(C(C)(C)O)CC[C@](C)(O2)[C@@H]13 | Not Active | > 40 µM | < 5 | 
22 | C=C(C)[C@@H]1CC[C@]2(C(=O)O)CC[C@]3(C)[C@H](CC[C@@H]4[C@@]5(C)CC[C@H](OC(=O)CC(C)(C)C(=O)O)C(C)(C)[C@@H]5CC[C@]43C)[C@@H]12 [BEVIRIMAT] |  | 15.9 µM | 612 | 0.026 µM
23 | CC(=O)O[C@H]1[C@@H](OC(C)=O)[C@@]2(C)[C@@H]3CC[C@H]4C(C)(C)[C@@H](OC(=O)CC(C)(C)C(=O)O)CC[C@@]45C[C@@]35CC[C@@]23CO[C@@]2(C(C)(C)O)CC[C@](C)(O2)[C@@H]13 |  | > 20 µM | > 800 | 0.025 µM
24 | CC(=O)O[C@H]1[C@@H]2O[C@@]3(C(C)(C)O)CC[C@](C)(O3)[C@@H]2[C@@]2(CO)CC[C@@]34C[C@@]35CC[C@H](O[C@@H]3OC[C@@H](O)[C@H](O)[C@H]3O)C(C)(C)[C@@H]5CC[C@H]4[C@]12C | Not Active | > 40 µM | < 5 | 
25 | CC(=O)O[C@H]1[C@@H](OC(C)=O)[C@@]2(C)[C@@H]3CC[C@H]4C(C)(C)[C@@H](O[C@@H]5OC[C@@H](O)[C@H](O)[C@H]5O)CC[C@@]45C[C@@]35CC[C@@]23CO[C@@](C)(CCC(=O)C(C)(C)O)[C@@H]13 |  | > 30 µM | < 5 | > 30 µM
26 | CC(=O)O[C@H]1[C@@H](OC(C)=O)[C@@]2(C)[C@@H]3CC[C@H]4C(C)(C)C(=O)CC[C@@]45C[C@@]35CC[C@@]23CO[C@@]2(C(C)(C)O)CC[C@](C)(O2)[C@@H]13 | Not Active | > 30 µM | < 5 | 
27 | C[C@@H]1O[C@@H](O[C@H]2[C@H](O[C@H]3CC[C@]45C[C@]46CC[C@]4(C)[C@@H]([C@]7(C)CC[C@@H](C(C)(C)O)O7)[C@@H](O)C[C@@]4(C)[C@@H]6[C@@H](O)C[C@H]5C3(C)C)OC[C@@H](O)[C@@H]2O)[C@H](O)[C@H](O)[C@H]1O |  | > 40 µM | < 5 | > 10 µM
28 | CC(=O)O[C@H]1[C@@H](OC(C)=O)[C@@]2(C)[C@@H]3CC[C@H]4C(C)(C)[C@@H](OC(=O)CCCC(=O)O)CC[C@@]45C[C@@]35CC[C@@]23CO[C@@]2(C(C)(C)O)CC[C@](C)(O2)[C@@H]13 | Not Active | > 20 µM | < 5 | 
